Data set [1] concerns Mus musculus. Put plainly: Reduction in glucose excursion in C57BL/6 mouse at 50 mg/kg, po in water administered 30 mins before glucose challenge measured at 0.5 hr postdose by oral glucose tolerance test. In kind it is functional, C57BL6. Details: scale not given: the % may be the effect or the level left. An outline of the steps:
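Normal C57BL6 mice dosed by oral gavage at 50 mg/kg, with water as vehicle. Oral glucose at 1 g/kg 30 min after dosing. Plasma glucose read by glucose meter at 0 h and at 0.5, 1, 2 and 4 h post-dose. Reported as % reduction from vehicle control at the stated time, with significance at p < 0.05 or the p-value given.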

Data set [2] can be described thus: Permeability at 5 to 10 uM at pH 4, 6.8 and 8 by PAMPA. The following applies: pH 4, 6.8, 8, 10 µM. (In general: In PAMPA a lipid-coated filter parts donor from acceptor wells.)
Data set [3] concerns Mus musculus. Put plainly: Reduction in glucose excursion in C57BL/6 mouse at 10 mg/kg, iv administered 30 mins before glucose challenge measured at 2 hrs postdose by oral glucose tolerance test. In kind it is functional, C57BL6. Set-up: scale not given: the % may be the effect or the level left. An outline of the steps:
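Normal C57BL6 mice, compound given IV at 10 mg/kg. Oral glucose at 1 g/kg 30 min after dosing. Plasma glucose read by glucose meter at 0 h and at 0.5, 1, 2 and 4 h post-dose. Reported as % reduction from vehicle control at the stated time, with significance at p < 0.05 or the p-value given.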

Data set [4] is described as follows: Metabolic stability in human liver microsomes assessed as half life. In kind it is ADME, Microsome. An outline of the steps:
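Compound incubated at 1 μM with human liver microsomes plus selected cofactors (NADPH, UDPGA); clearance followed at 4 time points as % test compound remaining, giving half-life.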
On the technique in general: Liver microsomes are a subcellular fraction often used to study metabolism.

For data set [5], the target named is T1, Hexokinase-4 (Homo sapiens) (UniProt P35557).
T1 sequence (whole entry): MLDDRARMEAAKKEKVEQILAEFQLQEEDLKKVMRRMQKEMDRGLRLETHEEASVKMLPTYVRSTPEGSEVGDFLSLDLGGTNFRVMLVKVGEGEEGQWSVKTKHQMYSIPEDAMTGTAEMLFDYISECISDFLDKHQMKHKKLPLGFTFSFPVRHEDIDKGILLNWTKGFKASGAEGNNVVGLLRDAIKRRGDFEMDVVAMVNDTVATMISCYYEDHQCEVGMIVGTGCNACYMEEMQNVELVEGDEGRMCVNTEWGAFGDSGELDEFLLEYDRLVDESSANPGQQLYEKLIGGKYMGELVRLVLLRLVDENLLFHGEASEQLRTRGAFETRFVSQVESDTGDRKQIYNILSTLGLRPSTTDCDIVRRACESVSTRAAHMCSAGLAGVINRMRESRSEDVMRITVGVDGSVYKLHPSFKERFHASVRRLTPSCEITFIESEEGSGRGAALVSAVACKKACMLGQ
Kind of data set: Activation of His-tagged human recombinant liver glucokinase expressed in Escherichia coli BL21 (DE3) assessed as drug level required for half-maximal activation. In kind it is single protein. An outline of the steps: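 Recombinant human liver GK (aa 17-466), His-tagged, expressed in E. coli BL21 Star (DE3), nickel affinity purified, tag cleaved (GPGSM left), then anion exchange and gel filtration to >95%.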

A short description of data set [6]: Aqueous solubility by HPLC analysis. The settings on record: buffer. In kind it is physicochemical.
The test system of data set [7] is Mus musculus. Put plainly: Reduction in glucose excursion in C57BL/6 mouse at 50 mg/kg, po in microemulsion administered 30 mins before glucose challenge measured at 0.5 hrs postdose by oral glucose tolerance test. In kind it is functional, C57BL6. Set-up: scale not given: the % may be the effect or the level left. An outline of the steps:
(§1)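 C57BL6 mice grouped by matched 0-h plasma glucose; compound given by oral gavage (5 mL/kg) at 50 mg/kg (or 72 mg/kg) in microemulsion (Cremophor RH40, corn oil-monodiglyceride, propylene glycol, ethanol; diluted 2:3 with water) or in water; oral glucose 1 g/kg 30 min later. Blood sampled at 0.5, 1, 2 and 4 h post-dosing for glucose (meter) and insulin; % reduction from control.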

Data set [8] relates to Mus musculus. Put plainly: Reduction in glucose excursion in C57BL/6 mouse at 50 mg/kg, po in water administered 30 mins before glucose challenge measured at 1 hr postdose by oral glucose tolerance test. In kind it is functional, C57BL6. Set-up: scale not given: the % may be the effect or the level left. An outline of the steps: as §1
Data set [9] can be described thus: Intrinsic solubility in neutral pH by HPLC analysis. In kind it is physicochemical.
In data set [10] the test system is Mus musculus. Put plainly: Reduction in glucose excursion in C57BL/6 mouse at 50 mg/kg, po in water administered 30 mins before glucose challenge measured at 2 hrs postdose by oral glucose tolerance test. Details: scale not given: the % may be the effect or the level left. In kind it is functional, C57BL6. An outline of the steps:
as §1

For data set [11], the system named is Mus musculus. Kind of data set: Antidiabetic activity in high fat diet-induced obese C57BL/6 type 2 diabetes mouse model assessed as increase in plasma insulin AUC at 100 mg/kg, po administered QD for 4 weeks by intravenous glucose tolerance test. In kind it is functional, organism-based. Details: dose 100 mg/kg. The settings on record: C57BL6. The procedure, abridged:
(§2)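 Male C57BL6 mice kept on high fat diet dosed orally once daily with vehicle (dH2O) or compound at 30 to 100 mg/kg. Intravenous glucose tolerance test then run; plasma glucose excursion and plasma insulin AUC (0-120 min) calculated; n = 8 mice/group, mean ± SEM, p < 0.05 vs vehicle.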

In data set [12] the test system is Mus musculus. Put plainly: Antidiabetic activity in high fat diet-induced obese C57BL/6 type 2 diabetes mouse model assessed as reduction of glucose output from liver at 30 to 100 mg/kg, po administered QD for 4 weeks by intravenous glucose tolerance test. In kind it is functional, organism-based. The following applies: C57BL6. The procedure, abridged: as §2

The nature of data set [13]: AUC (0 to 24 hrs) in C57BL/6 mouse muscle at 60 mg/kg. Set-up: time < 24 hr, dose 60 mg/kg. In kind it is ADME, organism-based, C57BL6, Muscle tissue. An outline of the steps:
(§3)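 Normal male-unspecified C57BL6 mice given a single 60 mg/kg dose; plasma, liver, pancreas and muscle sampled over 0-24 h, 3 animals with samples pooled for analysis; Cmax (μM) and AUC0-24h (μM*h) of parent drug reported.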

Data set [14] is described as follows: Cmax in C57BL/6 mouse muscle at 60 mg/kg. In kind it is ADME, organism-based, C57BL6, Muscle tissue. Set-up: dose 60 mg/kg. The procedure, abridged:
as §3

The nature of data set [15]: AUC (0 to 24 hrs) in C57BL/6 mouse pancreas at 60 mg/kg. In kind it is ADME, organism-based, C57BL6. Set-up: time < 24 hr, dose 60 mg/kg. The procedure, abridged: as §3
For data set [16], the system named is Mus musculus. Kind of data set: Antidiabetic activity in high fat diet-induced obese C57BL/6 type 2 diabetes mouse model assessed as increase in plasma insulin AUC at 30 mg/kg, po administered QD for 4 weeks by intravenous glucose tolerance test. In kind it is functional, organism-based. Details: dose 30 mg/kg. The following applies: C57BL6. An outline of the steps: as §2

Data set [17] in a line: Cmax in C57BL/6 mouse liver at 60 mg/kg. In kind it is ADME, organism-based, C57BL6. Details: dose 60 mg/kg. The procedure, abridged:
as §3

Data set [18] can be described thus: AUC (0 to 24 hrs) in C57BL/6 mouse liver at 60 mg/kg. In kind it is ADME, organism-based, C57BL6. Set-up: time < 24 hr, dose 60 mg/kg. An outline of the steps:
as §3

A short description of data set [19]: Cmax in C57BL/6 mouse plasma at 60 mg/kg. Details: dose 60 mg/kg. In kind it is ADME, organism-based, C57BL6. The procedure, abridged: as §3
Data set [20] concerns Mus musculus. Put plainly: Antidiabetic activity in po dosed high fat diet-induced obese C57BL/6 type 2 diabetes mouse model assessed as decrease in glucose excursion administered QD for 4 weeks by intravenous glucose tolerance test. In kind it is functional, organism-based. The settings on record: C57BL6. An outline of the steps: as §2
Data set [21] deals with Mus musculus. Put plainly: Antidiabetic activity in high fat diet-induced obese C57BL/6 type 2 diabetes mouse model assessed as improvement of insulin sensitivity at 30 to 100 mg/kg, po administered QD for 4 weeks by intravenous glucose tolerance test. In kind it is functional, organism-based. The settings on record: C57BL6. The procedure, abridged: as §2
Data set [22] relates to Mus musculus. Kind of data set: Antidiabetic activity in high fat diet-induced obese C57BL/6 type 2 diabetes mouse model assessed as improvement of glucose uptake at 30 to 100 mg/kg, po administered QD for 4 weeks by intravenous glucose tolerance test. In kind it is functional, organism-based. The settings on record: C57BL6. The procedure, abridged:
as §2

Data set [23] is described as follows: AUC (0 to 24 hrs) in C57BL/6 mouse plasma at 60 mg/kg. Details: time < 24 hr, dose 60 mg/kg. In kind it is ADME, organism-based, C57BL6. The procedure, abridged:
as §3

A short description of data set [24]: Cmax in C57BL/6 mouse pancreas at 60 mg/kg. In kind it is ADME, organism-based, C57BL6. Set-up: dose 60 mg/kg. The procedure, abridged: as §3

Molecules are shown by their SMILES. Active and inactive are the calls of the source. The rule behind the calls is not given here.

Usually half-life stands for the time in which the quantity being followed falls by half. As for `COc1ccc2nc(NC(=O)C(CC3CCCC3)c3ccc(S(=O)(=O)N4CCNCC4)cc3)sc2n1.Cl` (stereo unspecified), the Activity in [1] amounted to 22%; in data set [3], 26%; in [5] it was 50 nM. In data set [2], the logPm is reported as -4.9. Further, the half-life in data set [4] is less than 1.5 min.

In general, solubility refers to the dissolved amount per volume that the medium holds. With `COc1ccc2nc(NC(=O)C(CC3CCCC3)c3ccc(S(N)(=O)=O)cc3)sc2n1` (stereo unspecified), the logPm in [2] is reported as -4.4. For the same compound, in [4], the half-life was 23.1 min. In data set [6], this compound gave a solubility of less than 2 µg/mL. The Activity in data set [7] came out at 22%; in data set [5], 897 nM.

`COc1ccc2nc(NC(=O)C(CC3CCCC3)c3ccc(S(=O)(=O)NCC(=O)O)cc3)sc2n1` (stereo unspecified): the Activity was found to be 26% in data set [8], 20% in data set [10] and 1860 nM in data set [5]. The logPm in data set [2] is given as -4.4. The solubility in data set [9] is greater than 570 µg/mL. The half-life in [4] is 27.2 min.

The term AUC(0-t) denotes the area under the concentration-time curve up to a stated or last time point. Usually Cmax stands for the peak of the concentration-time curve. On to `COc1ccc2nc(NC(=O)[C@H](CC3CCCC3)c3ccc(S(=O)(=O)N4CCN(C)CC4)cc3)sc2n1`, for which the result in data set [11] and in data set [16] was inactive. For the same compound, the outcome in [12], in data set [21] and in data set [22] was Active. In addition, the AUC(0-t) at 24 h in [13] amounted to 167 µM·h; in [15] it was 3230 µM·h; in data set [18], 511 µM·h; in [23], 52.4 µM·h. In addition, the Cmax worked out at 34.6 µM in [14], 44.5 µM in data set [17], 4.3 µM in data set [19] and 218 µM in data set [24]. Further, the Activity result in [20] was “Dose-dependent effect”; in [5], 23 nM.
